Reference: ChEMBL document CHEMBL3580635, “9-Hydroxycanthin-6-one, a β-Carboline Alkaloid from Eurycoma longifolia, Is the First Wnt Signal Inhibitor through Activation of Glycogen Synthase Kinase 3β without Depending on Casein Kinase 1α” (J Nat Prod, 2015)
Values belong to the compound of their own block, whether it stands above or below them. Calls of active or inactive are those of the source. No cut-off for these calls is given here.

What was measured:
HCT-116 = assay: Cytotoxicity against Wnt-dependent human HCT116 cells assessed as cell viability after 24 hrs by fluorescence assay; type: functional, cell-based; settings: HCT-116, 24 h
HEK293 [1] = assay: Cytotoxicity against HEK293 cells transfected with SuperTOPFlash reporter gene assessed as cell viability at 2.5 to 10 uM after 24 hrs by fluorescence assay; type: cell-based; settings: human, hek293, 24 h
Summary of the method: (§1)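 STF/293 cells seeded 3 × 10^4/well, grown 24 h, then exposed 24 h to compound diluted in medium (DMSO final below 0.1%). Cells washed, then given fluorescein diacetate 10 μg/mL in PBS for 1 h at 37 °C. Fluorescence read at ex 485/em 538 nm. Mean ± SE, n = 3.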

[2] = Cytotoxicity against Wnt-dependent human DLD1 cells assessed as cell viability after 24 hrs by fluorescence assay; type: functional, cell-based; settings: DLD-1, 24 h
HEK293 [3] = assay: Cytotoxicity against HEK293 cells assessed as cell viability after 24 hrs by fluorescence assay; type: cell-based; settings: Homo sapiens, HEK293, 24 h
SW480 [4] = assay: Cytotoxicity against Wnt-dependent human SW480 cells assessed as cell viability after 24 hrs by fluorescence assay; settings: SW480, 24 h
RKO = assay: Cytotoxicity against Wnt-independent human RKO cells assessed as cell viability after 24 hrs by fluorescence assay; type: functional, cell-based
HEK-293T = assay: Cytotoxicity against HEK293T cells assessed as cell viability after 24 hrs by fluorescence assay; type: cell-based; settings: Homo sapiens
[5] = molecular target: T1, Glycogen synthase kinase-3 beta (Homo sapiens, UniProt P49841); assay: Activation of GSK-3beta in HEK293 cells assessed as suppression of TCF/beta-catenin transcriptional activity after 24 hrs by SuperTOPFlash reporter gene assay; type: cell-based
Summary of the method: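 STF/293 cells (293 cells stably carrying SuperTOPFlash, seven LEF/TCF sites) seeded 3 × 10^4/well; 24 h later given compound plus LiCl (final 15 mM) for 24 h. Cells lysed and firefly luciferase read, compared with no-compound control. DMSO final below 0.1%. At least triplicate; mean ± SE, n = 3.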

[6] = molecular target: T1, Glycogen synthase kinase-3 beta; assay: Activation of GSK-3beta in human SW480 cells assessed as downregulation of beta-catenin expression in cytosolic fraction at 10 to 30 uM after 24 hrs by Western blot analysis; type: cell-based
Summary of the method: (§2)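 SW480 cells, 1 × 10^6 per 90 mm dish, treated 24 h after seeding for 24 h. Whole-cell lysates made in Triton/deoxycholate buffer with phosphatase and protease inhibitors; cytosolic and nuclear fractions prepared by NE-PER. Proteins run on 10% SDS-PAGE, blotted to PVDF, probed, detected by ECL. Bands normalized to β-actin or histone H1.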
Target sequence in this assay (P49841 whole entry, looked up): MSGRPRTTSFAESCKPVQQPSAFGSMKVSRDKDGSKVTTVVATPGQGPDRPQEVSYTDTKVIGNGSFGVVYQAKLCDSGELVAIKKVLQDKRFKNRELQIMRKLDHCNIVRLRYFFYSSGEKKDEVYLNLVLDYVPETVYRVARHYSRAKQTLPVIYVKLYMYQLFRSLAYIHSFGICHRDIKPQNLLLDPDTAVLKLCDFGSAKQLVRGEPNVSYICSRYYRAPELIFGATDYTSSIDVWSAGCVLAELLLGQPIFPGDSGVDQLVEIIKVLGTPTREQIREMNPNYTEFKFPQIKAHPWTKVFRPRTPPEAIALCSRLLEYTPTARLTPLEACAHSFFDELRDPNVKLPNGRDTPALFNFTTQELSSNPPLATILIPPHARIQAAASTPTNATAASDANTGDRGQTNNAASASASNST

HEK293 [7] = assay: Cytotoxicity against HEK293 cells transfected with SuperTOPFlash reporter gene assessed as cell viability at 5 to 20 uM after 24 hrs by fluorescence assay; type: cell-based; settings: human, hek293, 24 h; summary of the method: as §1
[8] = molecular target: T1, Glycogen synthase kinase-3 beta; assay: Activation of GSK-3beta in human SW480 cells assessed as increase in phosphorylation of beta-catenin at Ser37 at 30 uM after 24 hrs by Western blot analysis in presence of GSK-3beta siRNA; type: cell-based
Summary of the method: (§3)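 SW480 cells, 1 × 10^5/well, grown 24 h, then transfected for 3 h with control or GSK3β siRNA (10 pmol, Lipofectamine 2000). Compound then added in DMEM/10% FBS for 24 h. Whole-cell lysates Western blotted, normalized to β-actin.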
Target sequence in this assay (P49841 whole entry, looked up): as above

SW480 [9] = assay: Effect on CK1alpha expression in human SW480 cells at 10 to 30 uM after 24 hrs by Western blot analysis; type: functional, cell-based; summary of the method: as §2
Danio rerio [10] = species: Danio rerio; assay: Activation of GSK-3beta in zebrafish embryo assessed as suppression of zic2a gene expression in midbrain tectum at 300 uM measured 4 to 24 hrs post fertilization by in situ hybridization method in presence of MO, p53 MO; type: tissue-based
[11] = molecular target: T1, Glycogen synthase kinase-3 beta; assay: Activation of GSK-3beta in human SW480 cells assessed as increase in phosphorylation of beta-catenin at Thr41 at 30 uM after 24 hrs by Western blot analysis in presence of CK1alpha siRNA; type: cell-based
Summary of the method: (§4)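 SW480 cells, 5 × 10^4/well, grown 24 h, then transfected for 6 h with control or CK1α siRNA (10 pmol, Lipofectamine 2000). Compound then added in DMEM/10% FBS for 24 h. Whole-cell lysates Western blotted, normalized to β-actin.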
Target sequence in this assay (P49841 whole entry, looked up): as above

[12] = molecular target: T1, Glycogen synthase kinase-3 beta; assay: Activation of GSK-3beta in human SW480 cells assessed as increase in phosphorylation of beta-catenin at Ser33 at 10 to 30 uM after 24 hrs by Western blot analysis; type: cell-based; summary of the method: as §2
Target sequence in this assay (P49841 whole entry, looked up): as above

[13] = molecular target: T1, Glycogen synthase kinase-3 beta; assay: Activation of GSK-3beta in human SW480 cells assessed as increase in phosphorylation of beta-catenin at Ser33 at 30 uM after 24 hrs by Western blot analysis in presence of GSK-3beta siRNA; type: cell-based; summary of the method: as §3
Target sequence in this assay (P49841 whole entry, looked up): as above

[14] = molecular target: T1, Glycogen synthase kinase-3 beta; assay: Activation of GSK-3beta in human SW480 cells assessed as increase in phosphorylation of beta-catenin at Thr41 at 30 uM after 24 hrs by Western blot analysis in presence of GSK-3beta siRNA; type: cell-based; summary of the method: as §3
Target sequence in this assay (P49841 whole entry, looked up): as above

SW480 [15] = assay: Effect on GSK-3beta expression in human SW480 cells at 10 to 30 uM after 24 hrs by Western blot analysis; type: functional, cell-based; summary of the method: as §2
[16] = molecular target: T1, Glycogen synthase kinase-3 beta; assay: Activation of GSK-3beta in human SW480 cells assessed as increase in phosphorylation of beta-catenin at Ser33 at 30 uM after 24 hrs by Western blot analysis in presence of control siRNA; type: cell-based; summary of the method: as §3
Danio rerio [17] = species: Danio rerio; assay: Activation of GSK-3beta in zebrafish embryo assessed as suppression of mitf gene expression in neural crest cells at 300 uM measured 24 hrs post fertilization by in situ hybridization method in presence of MO, p53 MO; type: cell-based
Danio rerio [18] = species: Danio rerio; assay: Induction of apoptosis in zebrafish embryo at 300 uM measured 10 to 24 hrs post fertilization by TUNEL assay in presence of MO, p53 MO; type: organism-based; settings: in vivo
Summary of the method: (§5)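 TOPdGFP transgenic zebrafish embryos injected at the one- or two-cell stage with 5 ng control or p53 morpholino. Exposed 10–24 hpf at 28.5 °C in E3 medium containing 300 μM compound. TOPdGFP in the midbrain tectum imaged by fluorescence microscopy; apoptotic cells detected by TUNEL kit.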

[19] = molecular target: T1, Glycogen synthase kinase-3 beta; assay: Activation of GSK-3beta in human SW480 cells assessed as increase in phosphorylation of beta-catenin at Thr41 at 30 uM after 24 hrs by Western blot analysis in presence of control siRNA; type: cell-based; summary of the method: as §3
Danio rerio [20] = species: Danio rerio; assay: Activation of GSK-3beta in zebrafish embryo assessed as reduction of BIO-induced eyeless phenotype appearance at 100 uM measured 4 to 30 hrs post fertilization; parameters: scale not given: the % may be the effect or the level left
Summary of the method: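 Zebrafish embryos exposed 4–30 hpf at 28.5 °C in E3 medium to BIO (0.5 μM) alone or BIO plus compound (100 μM), then examined under a stereomicroscope.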

[21] = molecular target: T1, Glycogen synthase kinase-3 beta; assay: Activation of GSK-3beta in human SW480 cells assessed as increase in phosphorylation of beta-catenin at Ser37 at 30 uM after 24 hrs by Western blot analysis in presence of CK1alpha siRNA; type: cell-based; summary of the method: as §4
[22] = molecular target: T1, Glycogen synthase kinase-3 beta; assay: Activation of GSK-3beta in human SW480 cells assessed as increase in phosphorylation of beta-catenin at Ser37 at 10 to 30 uM after 24 hrs by Western blot analysis; type: cell-based; summary of the method: as §2
[23] = Activation of GSK-3beta in zebrafish embryo assessed as suppression of Wnt/beta-catenin signaling pathway at 300 uM measured 10 to 24 hrs post fertilization by TOPdGFP reporter gene-based fluorescence microscopic analysis in presence of MO, p53 MO; settings: Danio rerio; summary of the method: as §5
[24] = molecular target: T1, Glycogen synthase kinase-3 beta; assay: Activation of GSK-3beta in human SW480 cells assessed as increase in phosphorylation of beta-catenin at Thr41 at 10 to 30 uM after 24 hrs by Western blot analysis; type: cell-based; summary of the method: as §2
Danio rerio [25] = species: Danio rerio; assay: Activation of GSK-3beta in zebrafish embryo assessed as reduction of pigment cells on tail at 300 uM measured 4 to 30 hrs post fertilization
[26] = molecular target: T1, Glycogen synthase kinase-3 beta; assay: Activation of GSK-3beta in human SW480 cells assessed as downregulation of beta-catenin expression in nuclear fraction at 10 to 30 uM after 24 hrs by Western blot analysis; type: cell-based; summary of the method: as §2
[27] = molecular target: Casein kinase I isoform alpha (Homo sapiens) (UniProt P48729); assay: Effect on CK1alpha in human SW480 cells assessed as change in phosphorylation of beta-catenin at Ser45 at 10 to 30 uM after 24 hrs by Western blot analysis; type: cell-based; summary of the method: as §2
[28] = molecular target: T1, Glycogen synthase kinase-3 beta; assay: Activation of GSK-3beta in human SW480 cells assessed as increase in phosphorylation of beta-catenin at Ser37 at 30 uM after 24 hrs by Western blot analysis in presence of control siRNA; type: cell-based; summary of the method: as §3
[29] = molecular target: T1, Glycogen synthase kinase-3 beta; assay: Inhibition of GSK-3beta phosphorylation at Ser9 in human SW480 cells at 30 uM after 24 hrs by Western blot analysis in presence of CK1alpha siRNA; type: cell-based; summary of the method: as §4
[30] = molecular target: T1, Glycogen synthase kinase-3 beta; assay: Activation of GSK-3beta in human SW480 cells assessed as increase in phosphorylation of beta-catenin at Ser33 at 30 uM after 24 hrs by Western blot analysis in presence of CK1alpha siRNA; type: cell-based; summary of the method: as §4
[31] = molecular target: T1, Glycogen synthase kinase-3 beta; assay: Inhibition of GSK-3beta phosphorylation at Ser9 in human SW480 cells at 30 uM after 24 hrs by Western blot analysis in presence of control and GSK-3beta siRNA; type: cell-based; summary of the method: as §3
HEK293 [32] = assay: Cytotoxicity against HEK293 cells transfected with SuperTOPFlash reporter gene assessed as cell viability at 10 to 40 uM after 24 hrs by fluorescence assay; type: cell-based; settings: human, hek293, 24 h; summary of the method: as §1

Chain of Casein kinase I isoform alpha (Homo sapiens) (P48729 2-337 limits assumed): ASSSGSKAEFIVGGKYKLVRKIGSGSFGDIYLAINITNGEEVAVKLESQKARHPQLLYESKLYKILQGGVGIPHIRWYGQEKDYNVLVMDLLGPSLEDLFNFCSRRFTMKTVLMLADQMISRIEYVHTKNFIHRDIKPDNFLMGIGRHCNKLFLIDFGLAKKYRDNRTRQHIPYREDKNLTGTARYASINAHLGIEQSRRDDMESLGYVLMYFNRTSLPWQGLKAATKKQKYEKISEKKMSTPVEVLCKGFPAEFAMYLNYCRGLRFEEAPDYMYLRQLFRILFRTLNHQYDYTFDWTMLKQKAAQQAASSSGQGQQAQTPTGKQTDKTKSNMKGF

Activity [5]: Dose-dependent effect
IC50 [5]: 3 µM
Structure (SMILES): CC(=O)O[C@@H]1C[C@H]2C(C)(C)C(=O)C=C[C@]2(C)[C@H]2CC[C@]3(C)C(=CC[C@H]3[C@H]3COC(=O)C3)[C@@]21C
IC50 (HCT-116): 24.4 µM
Activity (HEK293 [1]): Non-toxic
IC50 [2]: 31.7 µM
IC50 (HEK293 [3]): 31.2 µM
IC50 (SW480 [4]): 11.2 µM
IC50 (RKO): 26.4 µM
IC50 (HEK-293T): > 40 µM

Activity [6]: Active
Activity [8]: inactive
Activity [11]: Active
Activity [12]: Active
Activity [13]: inactive
Activity [14]: inactive
Activity [16]: Active
Activity [19]: Active
Activity (Danio rerio [20]): 46%
Activity [21]: Active
Activity [22]: Active
Activity [23]: Active
Activity [24]: Active
Activity (Danio rerio [25]): Active
Activity [26]: Active
Activity [27]: inactive
Activity [28]: Active
Activity [5]: Dose-dependent effect
IC50 [5]: 6.8 µM
inhibition [29]: Active
Activity [30]: Active
inhibition [31]: Active
Structure (SMILES): O=c1ccc2nccc3c4ccc(O)cc4n1c23
Activity (HEK293 [7]): Non-toxic
IC50 (HCT-116): 30 µM
Activity (SW480 [9]): inactive
Activity (Danio rerio [10]): Active
IC50 [2]: > 40 µM
Activity (SW480 [15]): inactive
IC50 (HEK293 [3]): 36.7 µM
Activity (Danio rerio [17]): Active
Activity (Danio rerio [18]): Non-toxic
IC50 (SW480 [4]): 17.4 µM
IC50 (RKO): > 40 µM
IC50 (HEK-293T): > 40 µM

Activity [5]: Dose-dependent effect
IC50 [5]: 11.6 µM
Structure (SMILES): O=c1ccc2nccc3c4ccc(O[C@@H]5O[C@H](CO)[C@@H](O)[C@H](O)[C@H]5O)cc4n1c23
IC50 (HCT-116): > 40 µM
IC50 [2]: > 40 µM
IC50 (HEK293 [3]): 36.7 µM
Activity (HEK293 [32]): Non-toxic
IC50 (SW480 [4]): > 40 µM
IC50 (RKO): > 40 µM
IC50 (HEK-293T): > 40 µM
